# Experimental data from ChEMBL document CHEMBL1165869, “Synthesis, characterization and antihypertensive activity of pyridazinone derivatives” (2010).
# Tested on: Rattus norvegicus
# Assay: Antihypertensive activity against methyl prednisolone acetate-indcuced hypertension in normotensive albino rat assessed as reduction in mean arterial pressure at 20 mg/kg, ip after 1 hr
# Assay type: functional, Artery
# Set-up: scale not given: the % may be the effect or the level left
# Details: route intraperitoneal
# Outline: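 Albino rats (200–250 g), conditioned in restrainer 10 min daily for one week; hypertension induced by s.c. methyl prednisolone acetate 20 mg/kg/wk for 2 weeks. Compound suspended in 1% CMC, given i.p.; mean arterial pressure read 1 h later in conscious rats by non-invasive tail-cuff. Groups of 5; mean ± SEM; one-way ANOVA with Dunnett test versus hypertensive control.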
row,SMILES,Activity
1,O=C1CCC(c2ccc(Cl)cc2)=NN1Cn1cncn1,29.77%
2,CCc1ccc(C2=NN(CN3CCCC3)C(=O)CC2)cc1,44.31%
3,CCc1ccc(C2=NN(CN3CCN(C)CC3)C(=O)CC2)cc1,47.14%
4,CN1CCN(CN2N=C(c3ccccc3)CCC2=O)CC1,39.93%
5,COc1ccc(C2=NN(CN3CCN(C)CC3)C(=O)CC2)cc1,36.05%
6,CCc1ccc(C2=NN(CN3c4ccccc4Sc4ccccc43)C(=O)CC2)cc1,36.17%
7,COc1ccc(C2=NN(CN3CCCCC3)C(=O)CC2)cc1,27.16%
8,CN1CCN(CN2N=C(c3ccc(-c4ccccc4)cc3)CCC2=O)CC1,25.58%
9,CC(C)Cc1ccc(C2=NN(CN3CCCCC3)C(=O)CC2)cc1,16.09%
10,CC(C)Cc1ccc(C2=NN(Cn3ccc4ccccc43)C(=O)CC2)cc1,28.91%
11,O=C1CCC(c2ccc(-c3ccccc3)cc2)=NN1Cn1cncn1,39.5%
12,O=C1CCC(c2ccc(-c3ccccc3)cc2)=NN1Cn1ccc2ccccc21,33.46%
13,O=C1CCC(c2ccccc2)=NN1Cn1ccc2ccccc21,15.81%
14,O=C1CCC(c2ccc(Cl)cc2)=NN1CN1CCCC1,30.01%
15,Cc1ccc(C2=NN(CN3CCOCC3)C(=O)CC2)cc1,14.12%
16,COc1ccc(C2=NN(CN3c4ccccc4Sc4ccccc43)C(=O)CC2)cc1,33.83%
17,O=C1CCC(c2ccccc2)=NN1Cn1cncn1,38.7%
18,COc1ccc(C2=NN(Cn3ccc4ccccc43)C(=O)CC2)cc1,32.72%
19,O=C1CCC(c2ccc(Cl)cc2)=NN1CN1CCOCC1,25.83%

row,SMILES,Activity
1,COc1ccc(C2=NN(Cn3cncn3)C(=O)CC2)cc1,29.27%
2,Cc1ccc(C2=NN(CN3CCCCC3)C(=O)CC2)cc1,35.56%
3,O=C1CCC(c2ccccc2)=NN1CN1CCOCC1,31.21%
4,Cc1ccc(C2=NN(Cn3cncn3)C(=O)CC2)cc1,41.16%
5,Cc1ccc(C2=NN(CN3CCN(C)CC3)C(=O)CC2)cc1,39.13%
6,CCc1ccc(C2=NN(CN3CCCCC3)C(=O)CC2)cc1,30.51%
7,O=C1CCC(c2ccc(-c3ccccc3)cc2)=NN1CN1CCCCC1,29.52%
8,Cc1ccc(C2=NN(CN3c4ccccc4Sc4ccccc43)C(=O)CC2)cc1,34.94%
9,CC(C)Cc1ccc(C2=NN(CN3CCNCC3)C(=O)CC2)cc1,32.48%
10,O=C1CCC(c2ccc(-c3ccccc3)cc2)=NN1CN1CCCC1,30.14%
11,CC(C)Cc1ccc(C2=NN(CN3CCOCC3)C(=O)CC2)cc1,24.22%
12,CCc1ccc(C2=NN(CN3CCNCC3)C(=O)CC2)cc1,36.05%
13,O=C1CCC(c2ccc(-c3ccccc3)cc2)=NN1CN1CCOCC1,29.52%
14,O=C1CCC(c2ccccc2)=NN1CN1c2ccccc2Sc2ccccc21,42.4%
15,O=C1CCC(c2ccccc2)=NN1CN1CCCCC1,33.46%
16,CCc1ccc(C2=NN(Cn3ccc4ccccc43)C(=O)CC2)cc1,32.97%
17,CC(C)Cc1ccc(C2=NN(CN3CCN(C)CC3)C(=O)CC2)cc1,28.29%
18,CCc1ccc(C2=NN(Cn3cncn3)C(=O)CC2)cc1,29.52%
19,COc1ccc(C2=NN(CN3CCNCC3)C(=O)CC2)cc1,35.44%

row,SMILES,Activity
1,O=C1CCC(c2ccc(Cl)cc2)=NN1CN1CCCCC1,24.84%
2,CN1CCN(CN2N=C(c3ccc(Cl)cc3)CCC2=O)CC1,39.5%
3,COc1ccc(C2=NN(CN3CCOCC3)C(=O)CC2)cc1,29.77%
4,O=C1CCC(c2ccc(-c3ccccc3)cc2)=NN1CN1c2ccccc2Sc2ccccc21,25.91%
5,O=C1CCC(c2ccc(Cl)cc2)=NN1CN1CCNCC1,28.78%
6,O=C1CCC(c2ccc(Cl)cc2)=NN1CN1c2ccccc2Sc2ccccc21,38.88%
7,CC(C)Cc1ccc(C2=NN(Cn3cncn3)C(=O)CC2)cc1,34.94%
8,Cc1ccc(C2=NN(CN3CCCC3)C(=O)CC2)cc1,31.74%
9,Cc1ccc(C2=NN(Cn3ccc4ccccc43)C(=O)CC2)cc1,23.85%
10,O=C1CCC(c2ccc(-c3ccccc3)cc2)=NN1CN1CCNCC1,30.14%
11,COc1ccc(C2=NN(CN3CCCC3)C(=O)CC2)cc1,31.62%
12,CCc1ccc(C2=NN(CN3CCOCC3)C(=O)CC2)cc1,47.31%
13,NNc1nncc2ccccc12 [HYDRALAZINE],40.76%
14,Cc1ccc(C2=NN(CN3CCNCC3)C(=O)CC2)cc1,40.98%
15,CC(C)Cc1ccc(C2=NN(CN3c4ccccc4Sc4ccccc43)C(=O)CC2)cc1,25.58%
16,O=C1CCC(c2ccccc2)=NN1CN1CCCC1,19.11%
17,O=C1CCC(c2ccc(Cl)cc2)=NN1Cn1ccc2ccccc21,36.3%
18,O=C1CCC(c2ccccc2)=NN1CN1CCNCC1,41.99%
19,CC(C)Cc1ccc(C2=NN(CN3CCCC3)C(=O)CC2)cc1,32.97%
